≈ marks a conversion by molar mass, not a printed value.
Columns and labels:
Type in all cases: functional
Haemophilus influenzae [1] = experiment: Ratio of MBC to MIC for Haemophilus influenzae type b ATCC 49247 by M7-A9 microdilution method
Haemophilus influenzae [2] = experiment: Bactericidal activity against Haemophilus influenzae type b ATCC 49247 incubated for 24 hrs followed by transferring to freshly prepared broth medium and measured after 24 hrs by M7-A9 microdilution method; details: type b ATCC 49247, 24 h
Haemophilus influenzae [3] = experiment: Antibacterial activity against Haemophilus influenzae type b ATCC 49247 incubated for 24 hrs by M7-A9 microdilution method; details: type b ATCC 49247, 24 h
How it was run: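 CLSI M7-A9 broth microdilution against H. influenzae ATCC 49247. Compounds held as 2 mg/mL DMSO stocks, diluted 2-fold in Mueller–Hinton broth across 50 to 0.1 μg/mL. Wells received inoculum standardized to 0.5 McFarland and were run in triplicate. After 24 h at 37 °C, MIC taken as the lowest concentration preventing visible turbidity. Ciprofloxacin served as positive control.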

Row | MIC (Haemophilus influenzae [3]) | SMILES | Ratio (Haemophilus influenzae [1]) | MBC (Haemophilus influenzae [2])
1 | 18.8 µg/mL (≈ 38.5 µM) | CC1(C)CC[C@]2(C(=O)O)CC[C@]3(C)C(=CC[C@@H]4[C@@]5(C)CC[C@H](O)[C@@](C)(CO)[C@@H]5[C@H](O)C[C@]43C)[C@@H]2C1 | 2.7 | 50 µg/mL (≈ 102 µM)
2 | 25 µg/mL (≈ 51.4 µM) | C[C@H]1[C@H](C)CC[C@]2(C(=O)O)CC[C@]3(C(=O)O)C(=CC[C@@H]4[C@@]5(C)CC[C@H](O)C(C)(C)[C@@H]5CC[C@]43C)[C@H]12 | >2 | > 50 µg/mL
3 | 18.8 µg/mL (≈ 37.2 µM) | CC1(C)CC[C@]2(C(=O)O)CC[C@]3(C)C(=CC[C@@H]4[C@@]5(C)CC[C@H](O)[C@@](C)(CO)[C@@H]5[C@H](O)C[C@]43C)[C@@H]2[C@@H]1O | 2.7 | 50 µg/mL (≈ 99.1 µM)
4 | 18.8 µg/mL (≈ 39.8 µM) | C[C@@H]1CC[C@]2(C(=O)O)CC[C@]3(C)C(=CC[C@@H]4[C@@]5(C)CC[C@H](O)C(C)(C)[C@@H]5CC[C@]43C)[C@@H]2[C@]1(C)O [POMOLIC ACID] | 2.7 | 50 µg/mL (≈ 106 µM)

Second part, the compound before the results:

Row | SMILES | MIC (Haemophilus influenzae [3]) | Ratio (Haemophilus influenzae [1]) | MBC (Haemophilus influenzae [2])
5 | O=C(O)c1cn(C2CC2)c2cc(N3CCNCC3)c(F)cc2c1=O [CIPROFLOXACIN] | 1.6 µg/mL (≈ 4.83 µM) | 1 | 1.6 µg/mL (≈ 4.83 µM)
6 | C[C@@H]1CC[C@]2(C(=O)O)CC[C@]3(C)C(=CC[C@@H]4[C@@]5(C)CC[C@@H]6OC([C@H]7[C@@H]8C[C@H]9c%10[nH]c%11ccccc%11c%10CCN9C(=O)C8=CO[C@@H]7C)OC[C@]6(CO)[C@@H]5CC[C@]43C)[C@@H]2[C@]1(C)O (some centres undefined) | 25 µg/mL (≈ 30.4 µM) | 2 | 50 µg/mL (≈ 60.7 µM)
7 | C/C=C1/CO[C@H](O)[C@H]2C(=O)N3CCc4c([nH]c5ccccc45)[C@@H]3C[C@@H]12 | 4.7 µg/mL (≈ 13.9 µM) | 2.7 | 12.5 µg/mL (≈ 36.9 µM)
8 | C[C@H]1OC=C2C(=O)N3CCc4c([nH]c5ccccc45)[C@@H]3C[C@H]2[C@@H]1C=O | 3.1 µg/mL (≈ 9.22 µM) | 4 | 12.5 µg/mL (≈ 37.2 µM)
9 | C/C=C(/C=O)c1cc2n(c(=O)c1O)CCc1c-2[nH]c2ccccc12 | 50 µg/mL (≈ 156 µM) | >1 | > 50 µg/mL
10 | CC(O)c1coc2c(=O)n3c(cc12)-c1[nH]c2ccccc2c1CC3 (centres undefined) | 25 µg/mL (≈ 78 µM) | 2 | 50 µg/mL (≈ 156 µM)
11 | COC(OC)[C@H]1[C@@H]2C[C@H]3c4[nH]c5ccccc5c4CCN3C(=O)C2=CO[C@@H]1C | 50 µg/mL (≈ 131 µM) | >1 | > 50 µg/mL
12 | C/C=C1/COC(=O)[C@H]2C(=O)N3CCc4c([nH]c5ccccc45)[C@@H]3C[C@@H]12 | 4.7 µg/mL (≈ 14 µM) | 2.7 | 12.5 µg/mL (≈ 37.2 µM)
13 | C[C@H]1[C@H](C)CC[C@]2(C(=O)O)CC[C@]3(C(=O)O)C(=CC[C@@H]4[C@@]5(C)CCC(=O)C(C)(C)[C@@H]5CC[C@]43C)[C@H]12 | 18.8 µg/mL (≈ 38.8 µM) | 2.7 | 50 µg/mL (≈ 103 µM)

Reference: ChEMBL document CHEMBL4414555, “Constituents from Nauclea latifolia with Anti-Haemophilus influenzae Type b Inhibitory Activities” (2019)
